Data: ChEMBL document CHEMBL4715732, “4-Phenylureido/thioureido-substituted 2,2-dimethylchroman analogs of cromakalim bearing a bulky 'carbamate' moiety at the 6-position as potent inhibitors of glucose-sensitive insulin secretion” (Eur J Med Chem, 2016)
Blank lines part the entries; values can stand above or below the molecule they belong to. Calls of active or inactive are those of the source. The calls are words filed in the database; no cut-off is given here.

Columns and labels:
[1] = organism: Rattus norvegicus; assay: Activation of ATP-sensitive potassium channel in perifused Wistar rat pancreatic islets assessed as inhibition of 45Ca outflow at 10 uM measured up to 90 mins in presence of 16.7 mM glucose and extracellular Ca2+ by scintillation counting method; details: filed as opener, time min <=90
Method in brief: (§1)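 Rat islets were prelabeled with 45Ca and perifused throughout with 16.7 mM glucose. Basal medium either contained extracellular Ca2+ or was Ca2+-free and enriched with 0.5 mM EGTA. Agent was added at 10 μM, and 45Ca outflow and insulin release were followed. Values are mean ± SEM of 5-6 individual experiments.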

[2] = organism: Rattus norvegicus; assay: Activation of ATP-sensitive potassium channel in perifused Wistar rat pancreatic islets assessed as increase in extracellular K+ concentration at 10 uM measured up to 90 mins in presence of 2.8 mM glucose and absence of extracellular Ca2+ by scintillation counting method; details: filed as opener, time min <=90
[3] = tested on: Aorta; assay: Myorelaxant activity in aortic rings isolated from Wistar rat assessed as reduction in 30 mM KCl-induced contractions in presence of 1 uM KATP channel blocker glibenclamide; format: functional, tissue-based
Method in brief: (§2)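 Endothelium-free rat aorta rings were contracted with 30 mM or 80 mM K+, with 1 or 10 μM glibenclamide present for some 30 mM series. Agent was applied cumulatively. EC50 is the concentration giving 50% relaxation of the KCl-induced contraction, reported as mean ± SEM (n).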

[4] = tested on: Pancreatic islet; assay: Decrease in cytosolic Ca2+ concentration during sustained phase in Wistar rat pancreatic islets at 10 uM measured up to 30 mins in presence of 2.8 to 20 mM extracellular glucose concentration by Fura-2 dye based fluorescence assay; format: functional, tissue-based; details: time min <=30
Method in brief: (§3)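 Single rat pancreatic islet cells were loaded with fura-2 and cytosolic Ca2+ was read as the 340:380 nm fluorescence ratio. Glucose was raised from 2.8 to 20 mM, in medium with or without external calcium. Agent (10 μM) was added afterwards, during the sustained phase.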

[5] = organism: Rattus norvegicus; assay: Activation of ATP-sensitive potassium channel in perifused Wistar rat pancreatic islets assessed as increase in [45]Ca efflux at 10 uM measured up to 90 mins in presence of 16.7 mM glucose and absence of extracellular Ca2+ by scintillation counting method; details: filed as opener, time min <=90; method in brief: as §1
[6] = tested on: Aorta; assay: Myorelaxant activity in aortic rings isolated from Wistar rat assessed as reduction in 30 mM KCl-induced contractions in presence of 10 uM KATP channel blocker glibenclamide; format: functional, tissue-based; method in brief: as §2
[7] = Residual 16.7 mM glucose-induced insulin secretion in Wistar rat pancreatic islets at 0.5 uM incubated for 90 mins in presence of glucose by radioimmunological assay relative to control; details: Pancreatic islet, 1.5 h
[8] = organism: Rattus norvegicus; assay: Activation of ATP-sensitive potassium channel in perifused Wistar rat pancreatic islets assessed as increase in extracellular K+ concentration at 10 uM measured up to 90 mins in presence of 2.8 mM glucose and extracellular Ca2+ by scintillation counting method; details: filed as opener, time min <=90
Method in brief: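 Rat islets were perifused in 2.8 mM glucose with extracellular Ca2+. Extracellular K+ was raised from 5 to 50 mM, and 45Ca outflow was measured with or without agent (10 μM) present continuously. Values are mean ± SEM of 10 individual experiments.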

[9] = organism: Rattus norvegicus; assay: Activation of ATP-sensitive potassium channel in perifused Wistar rat pancreatic islets assessed as increase in 86Rb outflow at 10 uM measured up to 90 mins in basal media containing 5.6 mM glucose and glibenclamide by scintillation counting method; details: time min <=90
Method in brief: (§4)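 Rat islets were perifused throughout in basal medium with 5.6 mM glucose and extracellular Ca2+, with or without the KATP blocker glibenclamide (10 μM). Test agent was added at 10 μM and 86Rb outflow was followed. Values are mean ± SEM of 6 individual experiments.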

[10] = tested on: Pancreatic islet; assay: Increase in intracellular Ca2+ concentration under deprived extracellular calcium and physiological condition in Wistar rat pancreatic islets at 10 uM measured up to 30 mins in presence of 20 mM extracellular glucose concentration by Fura-2 dye based fluorescence assay; format: functional, tissue-based; details: time min <=30; method in brief: as §3
[11] = tested on: Aorta; assay: Myorelaxant activity in aortic rings isolated from Wistar rat assessed as reduction in 80 mM KCl-induced contractions; format: functional, tissue-based; method in brief: as §2
[12] = organism: Rattus norvegicus; assay: Activation of ATP-sensitive potassium channel in perifused Wistar rat pancreatic islets assessed as increase in 86Rb outflow at 10 uM measured up to 90 mins by scintillation counting method; details: filed as opener, time min <=90
[13] = organism: Rattus norvegicus; assay: Activation of ATP-sensitive potassium channel in perifused Wistar rat pancreatic islets assessed as inhibition of insulin secretion at 10 uM measured up to 90 mins in presence of 16.7 mM glucose by scintillation counting method; details: filed as opener, time min <=90; method in brief: as §1
[14] = organism: Rattus norvegicus; assay: Ratio of EC50 for vasorelaxant activity in aortic rings isolated from Wistar rat assessed as reduction in KCl-induced contractions measured after 60 mins in presence of 80 mM KCl by force-displacement transducer to IC50 for inhibition of 16.7 mM glucose-induced insulin secretion in Wistar rat pancreatic islets incubated for 90 mins in presence of glucose by radioimmunological assay; format: functional
[15] = organism: Rattus norvegicus; assay: Activation of ATP-sensitive potassium channel in perifused Wistar rat pancreatic islets assessed as increase in 45Ca efflux at 10 uM measured up to 90 mins in presence of 2.8 mM glucose and absence of extracellular Ca2+ by scintillation counting method; details: filed as opener, time min <=90
Method in brief: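 Perifused rat islets carrying 45Ca were exposed to 2.8 mM glucose in medium with or without extracellular Ca2+. Agent was added at 10 μM and 45Ca outflow was monitored.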

[16] = organism: Rattus norvegicus; assay: Activation of ATP-sensitive potassium channel in perifused Wistar rat pancreatic islets assessed as increase in 86Rb outflow at 10 uM measured up to 90 mins by scintillation counting method; details: filed as opener, time min <=90; method in brief: as §4
[17] = tested on: Pancreatic islet; assay: Increase in intracellular Ca2+ concentration under deprived extracellular calcium and physiological condition in Wistar rat pancreatic islets at 10 uM measured up to 30 mins in presence of 2.8 mM extracellular glucose concentration by Fura-2 dye based fluorescence assay; format: functional, tissue-based; details: time min <=30
Method in brief: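 Fura-2-loaded single rat islet cells were kept at 2.8 mM glucose in medium with or without extracellular calcium. Agent was added at 10 μM and fluorescence intensity was monitored.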

[18] = (§5) Inhibition of glucose-induced insulin secretion in Wistar rat pancreatic islets incubated for 90 mins in presence of 16.7 mM glucose by radioimmunological assay; format: functional, tissue-based; details: Pancreatic islet, 1.5 h
Method in brief: (§6)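 Rat pancreatic islets were incubated with 16.7 mM glucose, with test concentrations added to the medium (0.1, 0.5, 1 and 10 μM). Insulin release is given as a percentage of the control (no drug, 16.7 mM glucose), as mean ± SEM with n = number of samples. IC50 is the concentration giving a 50% reduction of the secretory response to glucose.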

[19] = tested on: Pancreatic islet; assay: as §5; format: functional, tissue-based; method in brief: as §6
[20] = Residual glucose-induced insulin secretion in Wistar rat pancreatic islets at 10 uM incubated for 90 mins in presence of 16.7 mM glucose by radioimmunological assay relative to control; details: Pancreatic islet, 1.5 h
[21] = Residual glucose-induced insulin secretion in Wistar rat pancreatic islets at 0.1 uM incubated for 90 mins in presence of 16.7 mM glucose by radioimmunological assay relative to control; details: Pancreatic islet, 1.5 h
[22] = Residual glucose-induced insulin secretion in Wistar rat pancreatic islets at 1 uM incubated for 90 mins in presence of 16.7 mM glucose by radioimmunological assay relative to control; details: Pancreatic islet, 1.5 h
[23] = tested on: Aorta; assay: Myorelaxant activity in aortic rings isolated from Wistar rat assessed as reduction in KCl-induced contractions measured after 60 mins in presence of 80 mM KCl by force-displacement transducer; format: functional, tissue-based; details: for EC50: 1 h, in the assay text read “30 mM KCl” for “80 mM KCl”; method in brief: as §2
[24] = organism: Rattus norvegicus; assay: Activation of ATP-sensitive potassium channel in perifused Wistar rat pancreatic islets assessed as increase in 86Rb outflow at 10 uM measured up to 90 mins by scintillation counting method; details: filed as opener, time min <=90; remark: listed apart in the source

Structure (SMILES): CC(C)OC(=O)Nc1ccc2c(c1)C(NC(=O)Nc1cccc(Cl)c1)CC(C)(C)O2 (racemic)
residual insulin secretion at 10 µM [20]: 23.7%
residual insulin secretion at 1 µM [22]: 92%
EC50 [23]: 12.6 µM

Structure (SMILES): CCOC(=O)Nc1ccc2c(c1)C(NC(=O)Nc1cccc(C#N)c1)CC(C)(C)O2 (racemic)
residual insulin secretion at 10 µM [20]: 5.9%
residual insulin secretion at 1 µM [22]: 81%
EC50 [23]: 14.2 µM

Structure (SMILES): COC(=O)Nc1ccc2c(c1)C(NC(=S)Nc1cccc(Cl)c1)CC(C)(C)O2 (racemic)
residual insulin secretion at 10 µM [20]: 26.1%
residual insulin secretion at 1 µM [22]: 84.2%
EC50 [23]: 15.4 µM

Structure (SMILES): CC(C)OC(=O)Nc1ccc2c(c1)C(NC(=S)Nc1cccc(C#N)c1)CC(C)(C)O2 (racemic)
residual insulin secretion at 10 µM [20]: 14.2%
residual insulin secretion at 1 µM [22]: 79.3%
EC50 [23]: 5.6 µM

Structure (SMILES): CC(C)OC(=O)Nc1ccc2c(c1)C(NC(=O)Nc1ccc(C#N)cc1)CC(C)(C)O2 (racemic)
residual insulin secretion at 10 µM [20]: 14.1%
residual insulin secretion at 1 µM [22]: 80.7%
EC50 [23]: 17.7 µM

More lines, in order of falling EC50 [23], values ahead:

EC50 [23]: 16.9 µM
Structure (SMILES): COC(=O)Nc1ccc2c(c1)C(NC(=O)Nc1cccc(C#N)c1)CC(C)(C)O2 (racemic)
residual insulin secretion at 10 µM [20]: 9.4%
residual insulin secretion at 1 µM [22]: 88.3%

Activity [1]: Active
Activity [2]: Active
EC50 [3]: 11.6 µM
Activity [5]: Active
EC50 [6]: 9.4 µM
Activity [8]: Active
Activity [9]: inactive
EC50 [11]: 12.2 µM
Activity [12]: Active
Activity [13]: Active
Ratio [14]: 44
Activity [15]: Active
Activity [16]: Active
IC50 [18]: 0.24 µM
EC50 [23]: 10.5 µM
Activity [24]: Active
Structure (SMILES): CC(C)(C)OC(=O)Nc1ccc2c(c1)C(NC(=O)Nc1cccc(C#N)c1)CC(C)(C)O2 (racemic)
Activity [4]: Active
residual insulin secretion at 0.5 µM [7]: 28.6%
Activity [10]: Active
Activity [17]: Active
inhibition [19]: Dose-dependent effect
residual insulin secretion at 10 µM [20]: 7.4%
residual insulin secretion at 0.1 µM [21]: 82%
residual insulin secretion at 1 µM [22]: 15.6%
Activity [23]: Dose-dependent effect

EC50 [23]: 10.4 µM
Structure (SMILES): CC(C)OC(=O)Nc1ccc2c(c1)C(NC(=S)Nc1ccc(Cl)cc1)CC(C)(C)O2 (racemic)
residual insulin secretion at 10 µM [20]: 14.9%
residual insulin secretion at 1 µM [22]: 81.2%

EC50 [23]: 4.8 µM
Structure (SMILES): COC(=O)Nc1ccc2c(c1)C(NC(=S)Nc1cccc(C#N)c1)CC(C)(C)O2 (racemic)
residual insulin secretion at 10 µM [20]: 29.3%
residual insulin secretion at 1 µM [22]: 85.1%
